Screening data as filed in PubChem BioAssay.
MITF act: activators of MITF-driven TRPM1 promoter reporter, primary screen, cell-based, SK-MEL-5, luciferase, single point; 0.75% of 300,000 active; AID 588334, 2011; SK-MEL-5 TRPM1-promoter luciferase, 24 h; % of positive control, neutral wells = 0; activation, % at 12.5 µM;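 active means mean activation of at least 80% with every replicate also reaching 80%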;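 further: 0% = neutral control wells and 100% = parthenolide positive control wells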
esBAF inh: Bmi1 luciferase reporter increase in mESCs, primary screen, esBAF inhibitor project, mouse ES cells, Bmi1 luciferase knock-in, single point | AID 602393, 2012 | reporter increase, % at 12.5 µM | 2% of 350,000 active | 24 h; 100% = twice the neutral-well signal; in the data active means activation above about 40%;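 further: 0% = median of the plate's neutral control wells and 100% = double that signal; a rise in the Bmi1 reporter signal indicates esBAF inhibition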
NSD2 HMT inh: NSD2 histone methyltransferase inhibitors, primary screen, biochemical, AlphaScreen, single concentration, set 2; inhibition, % at 12.5 µM; Histone-lysine N-methyltransferase NSD2 (Homo sapiens), O96028; NSD2 peptide methylation, 120 min; 0.54% of 310,000 active; AID 743445, 2014; in the data active means inhibition above about 50%
Xi reactivation: activators of inactive X chromosome reactivation, primary screen, imaging, XiGFP fibroblasts, GFP high-content imaging, set 2. XiGFP mouse fibroblasts, % GFP-positive cells imaging, 3 d; cells co-treated with 5-aza-dC sensitizer; scaled so ellipticine positive control = 100%. activation, % at 7.58 µM. 0.055% of 360,000 active. AID 743238, 2013;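 active means mean normalized replicate activation at least 10% and every replicate at or above 10%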;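 further: 0% = median of on-plate neutral control wells and 100% = ellipticine 6 µM median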
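Material: XiGFP fibroblasts, SV40-immortalized. Buffer or medium: DMEM plus 5-aza-dC sensitizer. Compound: single concentration per compound, delivered by pin transfer. Times: 3 days compound exposure. Controls: ellipticine 6 µM.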
CASP6 VEID inh: human caspase-6 inhibitors, primary screen, biochemical, VEID-R110 fluorescence, single point, set 2. P55212. purified caspase-6, Z-VEID-R110 cleavage fluorescence. inhibition, % at 12.5 µM. 0.53% of 350,000 active;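 active means mean inhibition across replicates at least about 35%, with every replicate also reaching that limit, limit read from the data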;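 further: 0% = median of neutral control wells and 100% = no fluorescence left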
Target sequence (P55212 24-179 limits assumed): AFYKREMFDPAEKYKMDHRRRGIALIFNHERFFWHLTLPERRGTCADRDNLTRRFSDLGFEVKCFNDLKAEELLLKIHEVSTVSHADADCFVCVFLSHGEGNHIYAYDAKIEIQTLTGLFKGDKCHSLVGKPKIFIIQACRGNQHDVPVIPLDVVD
Target sequence (P55212 194-293 limits assumed): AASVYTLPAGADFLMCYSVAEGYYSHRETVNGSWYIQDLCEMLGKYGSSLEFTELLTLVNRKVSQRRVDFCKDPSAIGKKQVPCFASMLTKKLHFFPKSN
Wnt act: Wnt/beta-catenin pathway activators, primary screen, cell-based, plate reader, single point; AID 743398, 2014; 1.2% of 300,000 active; activation, % at 9.35 µM; Wnt/beta-catenin reporter cell assay, activator; in the data active means activation above about 30%, passing the limit was not always enough;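 further: 0% = neutral control wells and 100% = positive control wells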
* hit, by the source's call; . = no result given. The list is not random: actives were taken first. Their share in the collection is about 3%.

SMILES | MITF act | esBAF inh | NSD2 HMT inh | Xi reactivation | CASP6 VEID inh | Wnt act
Cc1noc(C)c1S(=O)(=O)N(C)C[C@@H]1Oc2ccc(NC(=O)Nc3cccc4ccccc34)cc2CC(=O)N([C@@H](C)CO)C[C@H]1C | . | -2 | . | 0 | -2 | .
COCC(=O)N(C)C[C@@H]1Oc2ncc(C#Cc3cccnc3)cc2C(=O)N([C@H](C)CO)C[C@@H]1C | . | 3 | . | -1 | 0 | .
C[C@H](NC(=O)C[C@H]1CC[C@@H](NC(=O)CN2CCOCC2)[C@H](CO)O1)c1ccccc1 | . | -2 | . | 0 | 3 | .
Cc1ccc2[nH]c3c(c2c1)CCCC3NCCO (stereo not drawn) | 4 | -10 | 49 | 0 | 44* | 3
CC(=O)Nc1ccc(N/C(=N\S(=O)(=O)c2ccccc2)c2ccccc2)cc1 | 0 | 3 | 1 | 0 | -2 | 0
COc1cc(C(=O)NCc2ccccc2)ccc1OC(F)F | -15 | . | -5 | 0 | 0 | 3
Cn1cc(Cl)c(C(=O)Nc2nc3ccc(Cl)cc3s2)n1 | 64 | 112* | -2 | . | . | .
CC(C)C1N=C(c2ccc3c(c2)OCO3)CC(c2ccccc2O)N1 (stereo not drawn) | 19 | 47* | -1 | . | . | .
O=C(Nc1ccc2c(c1)OCO2)C1Cc2c(-c3ccc4c(c3)OCO4)ccnc2O1 (stereo not drawn) | . | -6 | 7 | 0 | 65* | -10
COc1ccccc1C(=O)Nc1ccc2c(c1)OC[C@H](C)N(CC1CC1)C[C@H](C)[C@H](OC)CN(C)C2=O | . | 4 | . | 0 | . | .
CCN1[C@@H]2Cn3c(ccc(/C=C/c4ccccc4)c3=O)[C@H]1[C@@H](C(=O)N1CCCCC1)[C@@H]2CO | . | 0 | . | 0 | . | .
O=C(c1ccco1)N(c1ccccn1)c1ccccn1 | -2 | -1 | -8 | . | . | -3
COc1cccc(/C=C/c2ccccn2)c1O | 67 | . | 3 | 3 | 0 | 42*
Cc1cc(CNC(=O)c2cccc(OC3CCN(S(=O)(=O)N(C)C)CC3)c2)on1 | 36 | 71* | -1 | 0 | -5 | 2
C=CCNC(=O)c1cc2c(=O)n3ccccc3nc2s1 | 66 | 4 | -4 | 0 | 8 | 36*
C[C@H]1CCCCO[C@@H](CN(C)C(=O)Nc2ccc(C(F)(F)F)cc2)[C@@H](C)CN([C@@H](C)CO)C(=O)c2cc(NC(=O)c3ccncc3)ccc2O1 | . | -1 | . | 0 | -1 | .
Cc1ccc(S(=O)(=O)Nc2ccc3c(c2)C(=O)N([C@H](C)CO)C[C@H](C)[C@H](CN(C)C(=O)NC2CCCCC2)O3)cc1 | . | 2 | . | 0 | 5 | .
Cc1nn(-c2ccccc2)c2c1P(=O)(O)/C(=C1\N(C)c3ccccc3C1(C)C)C=N2 | -17 | -4 | -4 | . | 40* | -4
Cc1ccc(CNC(=O)CCC(=O)c2cccs2)cc1 | -6 | 0 | 1 | . | . | .
COc1ccc(N2Cc3ccccc3C2=NC(=O)c2cncc(Br)c2)cc1 | 41 | . | . | 0 | -2 | 1
Cc1nc(SCc2nc3ccc(Br)cc3[nH]2)c2oc3ccccc3c2n1 | 15 | -4 | . | 0 | -1 | 0
Brc1ccc(COc2cccc3cccnc23)cc1 | . | 71* | 0 | 0 | 0 | 12
CCc1ccc(CNCCNC(=O)c2ccco2)cc1 | -7 | 36 | 0 | -1 | 7 | 42*
CN1CCN(C(=O)C2=C[C@@H](c3ccc4c(c3)OCO4)C[C@@H](OCCCCO)O2)CC1 | . | . | . | . | 19 | .
COC(=O)C1CCN(C(=O)c2ccc3nccnc3c2)CC1 | -1 | -5 | 0 | 0 | 1 | 0
C[C@H]1CN([C@@H](C)CO)C(=O)c2cc(Br)cnc2O[C@H]1CN(C)C(=O)C1CCOCC1 | . | 1 | . | 0 | -2 | .
C[C@@H]1CN([C@H](C)CO)C(=O)c2cc(NC(=O)c3ccccc3)ccc2O[C@@H](C)CCCCO[C@H]1CN(C)Cc1ccc2c(c1)OCO2 | . | -4 | . | 0 | 0 | .
Oc1ccc(/C=N/N2CCCCC2)c(O)c1O | -7 | -4 | 21 | 0 | 39* | -1
Cc1cc(SCC(=O)c2ccc(Cl)cc2)nc(=O)[nH]1 | 21 | -36 | 5 | 0 | 27 | 40*
